Screening results (PubChem)
JMJD2C inh = blocks human GASC-1 demethylase activity. GST-JMJD2C(1-420) H3K9me3 demethylation, DELFIA europium. inhibition, % at 2.35 µM. Q9H3R0. 330,000 tested, 0.069% active;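 active means more than half of a compound's replicate wells show inhibition beyond 50%, single wells judged on their own value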;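 further: signal counts dimethyl H3K9 product captured on neutravidin plate; 0% = median of DMSO wells and 100% = 0.3 times that DMSO median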
Target sequence (Q9H3R0 1-420 limits assumed): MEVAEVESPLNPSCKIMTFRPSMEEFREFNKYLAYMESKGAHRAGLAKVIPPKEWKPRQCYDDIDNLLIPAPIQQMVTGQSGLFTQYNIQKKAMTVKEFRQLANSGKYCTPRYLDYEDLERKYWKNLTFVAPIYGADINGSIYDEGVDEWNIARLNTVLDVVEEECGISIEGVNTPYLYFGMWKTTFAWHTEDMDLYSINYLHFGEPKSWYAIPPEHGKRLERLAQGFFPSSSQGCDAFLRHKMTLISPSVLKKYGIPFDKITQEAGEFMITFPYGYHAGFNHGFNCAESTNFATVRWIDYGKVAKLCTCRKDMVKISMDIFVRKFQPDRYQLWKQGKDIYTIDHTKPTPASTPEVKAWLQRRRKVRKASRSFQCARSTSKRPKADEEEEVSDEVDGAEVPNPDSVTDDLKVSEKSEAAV
GalR3 antag = human GalR3 antagonism | O60755 | HEK293 GalR3-CNG cAMP membrane potential fluorescence; galR3 body fused to GalR1 C-terminus | 360,000 tested, 0.44% active | inhibition, % at 3 µM;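 active means inhibition above the screen-wide average plus 3 SD, cut at about 13% in these data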;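 further: forskolin and galanin both at EC90 stimulate the cells; cAMP rise reported by CNG channel membrane potential dye signal; 0% = forskolin plus galanin with DMSO and 100% = forskolin alone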
Jurkat NFkB inh = lowers PMA/ionomycin-induced NF-kB signal in Jurkat cells; PMA/ionomycin-induced NF-kB luciferase reporter, luminescence; inhibition, % at 4 µM; 330,000 tested, 0.53% active; AID 435003; in the data active means inhibition above about 50%
697 NFkB inh = inhibitors of the PMA/ionomycin-induced NF-kB reporter in 697 B cells; inhibition, % at 4 µM; 330,000 tested, 0.33% active; 697 B-cell NF-kB luciferase reporter, 16 h; in the data active means inhibition above about 35%
NR2E3 ag-1 = activates human photoreceptor nuclear receptor NR2E3; GST-NR2E3/biotin-RetCOR TR-FRET, 1536-well; AID 2300; 320,000 tested, 0.12% active; inhibition of corepressor binding, % at 4.78 µM;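 active means percent inhibition above the cutoff of mean plus 3 SD of all tested compounds, set per screening campaign, cut at about 20% in these data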;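 further: 0% = DMSO wells and 100% = biotin wells as full block of FRET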
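Test system: GST-NR2E3 and biotin-RetCOR proteins | Quantity: 1.35 nM GST-tagged NR2E3 final | Medium: Tris pH 7.5 | Also added: 7 nM biotin-RetCOR | Dosing: Compound at 4.8 µM, single dose | Timing: 5 h at 4 °C | Detection: Time-resolved FRET | Read-out basis: Percent inhibition | Benchmarks: Biotin wells as high control, 0.6% DMSO wells as low control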
NR2E3 ag-2 = activates human NR2E3 receptor. Q9Y5X4. CHO-S Gal4-NCOR/VP16-NR2E3 two-hybrid, luciferase. inhibition of corepressor binding, % at 3.98 µM. 360,000 tested, 0.35% active;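 active means inhibition above the mean of all tested compounds plus 3 SD, cut at about 70% in these data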;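 further: 0% = DMSO with NR2E3 transfected cells and 100% = cells lacking NR2E3 construct; higher means lower luciferase signal from less NR2E3 corepressor binding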
NR2E3 ag confirm = NR2E3 agonism confirmed in two-hybrid assay. shares compounds with NR2E3 ag-2. CHO-S mammalian two-hybrid NR2E3-NCOR, luciferase luminescence. inhibition, % at 3.98 µM. 2,300 tested, 51% active;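 active means average inhibition above a cutoff equal to the mean inhibition of all tested compounds plus one SD, cut at about 70% in these data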;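 further: 0% = DMSO in NR2E3 cells and 100% = DMSO in cells lacking NR2E3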
GAL4-VP16 luc = reduces GAL4-VP16 reporter signal in NR2E3 counterscreen | shares compounds with NR2E3 ag-2 | CHO-S GAL4-VP16 luciferase reporter, luminescence | inhibition, % at 3.98 µM | 2,300 tested, 29% active | AID 624379;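 active means mean inhibition above a cutoff equal to the average over all tested compounds plus one standard deviation, cut at about 70% in these data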;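 further: luciferase from a UAS reporter driven by GAL4-VP16 transactivation; 0% = DMSO with VP16-transfected cells and 100% = DMSO with cells lacking VP16; higher means less reporter light so more repression of VP16 activity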
An asterisk follows results filed as active. Shown are actives, neighbours in structure and some others; about 1.5% of the full set was active somewhere.

What do the screens show for `COc1ccc(-c2csc(NC(=O)c3ccccc3NS(=O)(=O)c3ccc(C)cc3)n2)cc1`?
JMJD2C inh: inconclusive; GalR3 antag: -1.4; Jurkat NFkB inh: 2.9; 697 NFkB inh: -19.4; NR2E3 ag-1: 0.3; NR2E3 ag-2: 95.0*; NR2E3 ag confirm: 98.2*; GAL4-VP16 luc: 84.7*

What do the screens show for `Cn1cc(C(=O)c2ccc(Cl)cc2)cc1-c1nc2ccccc2n1C`?
JMJD2C inh: -2.5; GalR3 antag: -0.1; Jurkat NFkB inh: 2.7; 697 NFkB inh: -6.1; NR2E3 ag-1: -0.4; NR2E3 ag-2: 48.9; NR2E3 ag confirm: 36.4; GAL4-VP16 luc: 42.4

Results for CCn1c(=O)c(C(=O)Nc2nc3ccccc3[nH]2)c(O)c2ccccc21 ?
JMJD2C inh: -1.8; GalR3 antag: -2.2; Jurkat NFkB inh: 13.3; 697 NFkB inh: 9.7; NR2E3 ag-1: 2.1; NR2E3 ag-2: 56.7; NR2E3 ag confirm: 13.6; GAL4-VP16 luc: 44.2

How did CNC(=O)C[C@H]1C(=O)N(c2ccc(Br)cc2)C[C@@H]1C do in these assays?
GalR3 antag: -3.7; NR2E3 ag-2: 4.5

What do the screens show for `N#Cc1ccsc1NC(=O)COC(=O)c1cc2ccccc2cc1O`?
JMJD2C inh: -13.5; GalR3 antag: -4.3; Jurkat NFkB inh: -26.4; 697 NFkB inh: -30.3; NR2E3 ag-1: -2.4; NR2E3 ag-2: -100.8

Results for O=C(CSc1nnc(-c2ccncc2)o1)Nc1ccccc1C(F)(F)F ?
JMJD2C inh: 23.1; GalR3 antag: -4.3; Jurkat NFkB inh: -6.4; 697 NFkB inh: -2.0; NR2E3 ag-1: -0.6; NR2E3 ag-2: 13.6

Results for CN(CC(=O)Nc1ccccc1Cl)C(=O)c1cccc(S(=O)(=O)N2CCN(c3ccccc3)CC2)c1 ?
GalR3 antag: -8.2; NR2E3 ag-2: 62.7; NR2E3 ag confirm: 82.3*; GAL4-VP16 luc: 62.8

How did NC(=O)c1ccsc1NC(=O)COC(=O)Cc1c[nH]c2ccccc12 do in these assays?
JMJD2C inh: 0.7; GalR3 antag: -6.7; Jurkat NFkB inh: 2.6; 697 NFkB inh: -3.2; NR2E3 ag-1: 0.3; NR2E3 ag-2: -7.4

What do the screens show for `CCCn1c(SCC(=O)Nc2cccnc2Cl)n[nH]c1=O`?
JMJD2C inh: 3.8; GalR3 antag: -2.6; Jurkat NFkB inh: -5.3; 697 NFkB inh: 9.4; NR2E3 ag-2: -23.9

How did C=CCn1c(O)c(N=NC(=S)Nc2cccc(C)c2)c2ccccc21 do in these assays?
JMJD2C inh: inactive; GalR3 antag: -5.2; Jurkat NFkB inh: 3.9; 697 NFkB inh: 8.0; NR2E3 ag-1: -4.2; NR2E3 ag-2: 79.8*; NR2E3 ag confirm: 27.6; GAL4-VP16 luc: 42.3

What do the screens show for `COc1cc(/C=C2\COC/C(=C\c3cc(OC)c(OC)c(OC)c3)C2=O)cc(OC)c1OC`?
JMJD2C inh: -11.9; GalR3 antag: -0.9; NR2E3 ag-2: 86.5*; NR2E3 ag confirm: 100.5*; GAL4-VP16 luc: 82.3*

What do the screens show for `NC(=O)c1sc2nc(-c3ccccc3)ccc2c1N`?
JMJD2C inh: -3.0; GalR3 antag: -10.2; Jurkat NFkB inh: -21.8; 697 NFkB inh: -77.0; NR2E3 ag-1: 4.3; NR2E3 ag-2: -115.8

How did Cc1cc(C)c(C)c(S(=O)(=O)N2CCN(c3ncnc4ccccc34)CC2)c1C do in these assays?
JMJD2C inh: 9.5; GalR3 antag: -3.1; Jurkat NFkB inh: 19.8; 697 NFkB inh: -31.2; NR2E3 ag-1: 0.5; NR2E3 ag-2: 62.4; NR2E3 ag confirm: 88.8*; GAL4-VP16 luc: 67.7
